These results are taken from ChEMBL document CHEMBL1208772, “Design, synthesis, and structure-activity relationship study of conformationally constrained analogs of indole-3-carboxamides as novel CB1 cannabinoid receptor agonists” (Bioorg Med Chem Lett, 2010).

Converted amounts (≈) assume the structure as drawn.

Series [1] has as its target T1, Cannabinoid receptor 1 (Homo sapiens, UniProt P21554). As to the kind of experiment: Displacement of [3H]CP-55940 from human cannabinoid CB1 receptor expressed in insect Sf9 cells. The method in brief:
(§1)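 Affinity at CB1 and CB2 came from radioligand competition binding with [3H]CP 55,940 and is reported as pKi.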
(In general: Displacement assays read how much labelled ligand stays bound in the presence of the test substance.)

Another series concerns the target Cannabinoid receptor 2 (Homo sapiens, UniProt P34972). Briefly: Displacement of [3H]CP-55940 from human cannabinoid CB2 receptor expressed in insect Sf9 cells. The method in brief:
as §1

Series [2] has as its target T1, Cannabinoid receptor 1. Briefly: Agonist activity at human cannabinoid CB1 receptor expressed in CHO cells after 5 hrs by luciferase reporter gene assay. The series is classed as functional, cell-based. The method in brief: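 Functional agonism was tested in CHO cells doubly transfected with human CB1 and a luciferase reporter gene. Potency is reported as pEC50, the mean of three experiments.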
A general note: Reporter assays use an easily measured gene product as a stand-in for the process of interest.

A short description of series [3]: Aqueous solubility of the compound at citrate buffer of pH 4.9. The series is classed as physicochemical. In outline: (§2)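 MSF solubility of the HCl salt was measured in citrate buffer (nominal pH 5) and in PBS (nominal pH 7.4). The final pH of each solution was recorded and reported alongside the solubility in mg/L.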
The nature of series [4]: Aqueous solubility of the compound at phosphate buffer solution of pH 7. The series is classed as physicochemical. In outline:
as §2

Series [5] in a line: Intrinsic clearance in mouse liver microsomes. The format is ADME, Microsome. A general note: Liver microsomes are vesicles of endoplasmic reticulum, rich in cytochrome P450 enzymes.
Series [6] in a line: Cmax in ICR mouse plasma at 0.5 umol/kg, iv after 0.05 hrs. The format is ADME, organism-based. Further details: dose 0.5 umol/kg, route intravenous. In outline:
(§3)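 ICR mice received a single iv dose in saline vehicle. Brain and plasma levels were measured with terminal sampling under CO2. Plasma Cmax was taken at t = 0.05 h. Brain exposure was given as Cmax, tmax and AUC over 0–1 h, plus a brain:plasma Cmax ratio from the same study.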

Series [7] is described as follows: AUC in ICR mouse plasma at 0.5 umol/kg, iv. The series is classed as ADME. The method in brief: as §3
Series [8] can be described thus: Clearance in ICR mouse at 0.5 umol/kg, iv. The format is ADME, organism-based. The following applies: in vivo. In outline: as §3
A short description of series [9]: Elimination half life in ICR mouse at 0.5 umol/kg, iv. The series is classed as ADME, organism-based. As to conditions: in vivo, read-out: beta t1/2 (converted). In outline:
as §3

Series [10] in a line: Volume of distribution at steady state in ICR mouse at 0.5 umol/kg, iv. The series is classed as ADME, organism-based. As to conditions: in vivo, read-out: Vdss. The method in brief:
as §3

Series [11] in a line: Cmax in ICR mouse brain at 0.5 umol/kg, iv. The series is classed as ADME, organism-based. Further details: dose 0.5 umol/kg, route intravenous. In outline:
as §3

Series [12] is described as follows: Tmax in ICR mouse brain at 0.5 umol/kg, iv. The series is classed as ADME, organism-based. In outline: as §3
A further series relates to Brain. As to the kind of experiment: AUC (0 to 1 hr) in ICR mouse brain at 0.5 umol/kg, iv. Also on record: dose 0.5 umol/kg, time < 1 hr, route intravenous. The following applies: in vivo. The series is classed as ADME, organism-based. In outline: as §3
Series [13] can be described thus: Ratio of Cmax in brain to plasma in ICR mouse brain at 0.5 umol/kg, iv. The series is classed as ADME. The following applies: brain and plasma. In outline: as §3
In the next series the test system is Mus musculus. Briefly: Antinociceptive activity against Freund's complete adjuvant-induced […] pain in iv dosed mouse assessed as increase in tail flick latency by tail flick test. The series is classed as functional.
Series [14] can be described thus: Aqueous solubility of the compound at phosphate buffer solution of pH 6.7. The series is classed as physicochemical.
Series [15] can be described thus: Aqueous solubility of the compound at citrate buffer of pH 5. The format is physicochemical.

T1 sequence (P21554 whole entry): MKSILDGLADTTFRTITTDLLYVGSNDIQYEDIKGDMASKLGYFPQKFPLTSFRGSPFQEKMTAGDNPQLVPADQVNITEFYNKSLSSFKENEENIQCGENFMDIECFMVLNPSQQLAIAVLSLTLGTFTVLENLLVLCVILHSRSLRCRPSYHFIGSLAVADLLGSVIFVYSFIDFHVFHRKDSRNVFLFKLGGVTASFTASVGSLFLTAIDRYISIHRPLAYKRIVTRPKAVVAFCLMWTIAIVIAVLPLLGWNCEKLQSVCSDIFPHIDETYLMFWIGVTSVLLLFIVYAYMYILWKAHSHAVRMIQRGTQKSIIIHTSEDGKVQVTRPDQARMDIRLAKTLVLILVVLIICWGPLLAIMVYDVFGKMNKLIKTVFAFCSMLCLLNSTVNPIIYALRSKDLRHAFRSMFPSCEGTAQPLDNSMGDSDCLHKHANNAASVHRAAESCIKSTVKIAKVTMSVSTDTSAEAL
Cannabinoid receptor 2, sequence (P34972 whole entry): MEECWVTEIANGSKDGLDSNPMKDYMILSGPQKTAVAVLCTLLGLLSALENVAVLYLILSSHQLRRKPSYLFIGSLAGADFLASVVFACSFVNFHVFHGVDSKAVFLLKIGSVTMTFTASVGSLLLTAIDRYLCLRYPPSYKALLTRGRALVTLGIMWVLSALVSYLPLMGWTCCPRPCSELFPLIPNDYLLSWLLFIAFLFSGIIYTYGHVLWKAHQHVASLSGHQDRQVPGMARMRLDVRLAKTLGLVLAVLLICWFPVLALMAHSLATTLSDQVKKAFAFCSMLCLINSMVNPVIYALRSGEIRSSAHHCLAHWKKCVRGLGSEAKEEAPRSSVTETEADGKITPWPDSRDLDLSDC

What is called Ki is the dissociation constant of the complex between target and ligand, obtained from inhibition or displacement. A lower Ki goes with higher affinity. Regarding `CCN1CCN(C(=O)c2cn3c4c(cccc24)OC[C@H]3C2CCCCC2)CC1`, the Ki on Cannabinoid receptor 1 [1] was 12.6 nM; at Cannabinoid receptor 2, 3.98 nM.
A word on the EC50: it is the concentration giving half of the maximal effect. High values mean weaker potency, low ones greater potency. On Cannabinoid receptor 1 [2], `O=C(c1cn2c3c(cccc13)OC[C@H]2C1CCCCC1)N1CCNCC1` gave a concentration giving a half-maximal response (EC50) of 3980 nM.
Same read-out and setting: the value for `C[C@@H]1CN(C(=O)c2cn3c4c(cccc24)OC[C@H]3C2CCCCC2)C[C@H](C)N1` was 126 nM.
Usually solubility stands for how much of the substance goes into solution per volume. High values mean much dissolved substance, low ones little dissolved substance. Regarding `CCN1CCN(C(=O)c2cn3c4c(cccc24)CCC3C2CCCCC2)CC1` (configuration not stated), the EC50 on Cannabinoid receptor 1 [2] is 25.1 nM. Also, the solubility is 3510 µg/mL (≈ 9250 µM) in series [3] and 114 µg/mL (≈ 300 µM) in [4].
At Cannabinoid receptor 1 [2], `C[C@H]1CN(C(=O)c2cn3c4c(cccc24)OC[C@H]3C2CCCCC2)CCN1` gave an EC50 of 501 nM.
On the same count and under the same terms, the value for `CCN1CCN(C(=O)c2cn3c4c(cccc24)OCC3C2CCCCC2)CC1` (configuration not stated) was 31.6 nM.
Turning to `CCN1CCN(C(=O)c2cn3c4c(cccc24)OC[C@@H]3C2CCCCC2)CC1`, the EC50 at Cannabinoid receptor 1 [2] is over 10000 nM. Further, the values for the solubility in series [3] and in series [4] were over 4000 µg/mL and 308 µg/mL (≈ 807 µM), respectively.
On to `CCN1[C@H](C)CN(C(=O)c2cn(CC3CCCCC3)c3c(OC)cccc23)C[C@@H]1C`, for which the EC50 at Cannabinoid receptor 1 [2] was 10 nM.
Still for that read-out and setting: the value for `C[C@@H]1CNC[C@H](C)N1C(=O)c1cn2c3c(cccc13)OC[C@H]2C1CCCCC1` was 794 nM.
On the same count and under the same terms, the value for `C[C@@H]1CN(C)C[C@H](C)N1C(=O)c1cn2c3c(cccc13)OC[C@H]2C1CCCCC1` was 63.1 nM; that for `COc1cccc2c(C(=O)N3C[C@@H](C)N(C)[C@@H](C)C3)cn(CC3CCCCC3)c12` was 25.1 nM.
As a reminder, the microsomal CLint is the capacity of the preparation to metabolise the compound, expressed as a volume cleared per time. By Cmax is commonly meant the maximum level reached in the sampled fluid or tissue. Usually clearance stands for a measure of how efficiently the substance is removed, as volume per time. Usually Tmax stands for the time from dosing to the highest level. The term Kp denotes the ratio of the level in a tissue or fluid to that in plasma or blood. One may read the ED50 as the dose at which the effect has come halfway, by size or by number of responders. Turning to `C[C@H]1CN(C(=O)c2cn3c4c(cccc24)OC[C@H]3C2CCCCC2)CCN1C`, in [5], the microsomal CLint is over 180 µL/min/mg. The results for the Cmax in series [6] and in [11] were 51.5 ng/mL and 76.2 ng/g, respectively. For the same molecule, the AUC worked out at 23.7 ng·h/mL in series [7] and 44.6 ng·h/g in the series with Brain. For the same molecule, the clearance in series [8] came out at 134 mL/min/kg. Moreover, the half-life in series [9] was 13.8 min. For the same molecule, in series [10], the Vd amounted to 2.6 L/kg. The Tmax in [12] stood at 10.2 min. Further, in series [13], the Kp was found to be 1.48. Besides, the ED50 in the series with Mus musculus amounted to 0.19 µmol/kg. In addition, the values for the Ki on Cannabinoid receptor 1 [1] and at Cannabinoid receptor 2 were 2 nM and 0.398 nM, respectively.
On to `CCN1CCN(C(=O)c2cn(CC3CCCCC3)c3c(OC)cccc23)CC1`, for which the solubility in series [14] was 216 µg/mL (≈ 563 µM); in series [15], 3400 µg/mL (≈ 8860 µM). This molecule also showed an EC50 at Cannabinoid receptor 1 [2] of 158 nM.
